Laboratory results published in ChEMBL document CHEMBL2429796, “Discovery and synthesis of novel benzofurazan derivatives as inhibitors of influenza A virus” (Bioorg Med Chem Lett, 2013).
Calls of active or inactive are those of the source. The rule behind the calls is not given here.

Assays:
MDCK = assay: Cytotoxicity against MDCK cells; assay type: cell-based, Canis lupus familiaris; conditions: dog
HEK-293T = assay: Inhibition of influenza A virus HA-tagged polymerase acidic protien transfected in HEK293T cells after 24 hrs by ELISA; assay type: cell-based
Influenza A virus = assay: Antiviral activity against Influenza A virus A/WSN/33(H1N1) infected in MDCK cells after 48 hrs by plaque reduction assay; assay type: functional, organism-based, A/WSN/1933(H1N1)
Method in brief: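 Plaque-reduction assay in MDCK cells infected with influenza A/WSN/33 (H1N1). IC50 was determined only for compounds positive in an ELISA prescreen for binding to the polymerase PA subunit.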

[1] = Influenza A virus, A/WSN/1933(H1N1), MDCK, 48 h, read-out: IC50

Structure (SMILES) | Cytotoxic concentration (MDCK) [µM] | inhibition (HEK-293T) | IC50 (Influenza A virus; [1]) [µM] | IC50 (Influenza A virus; mdck) | Activity (MDCK) [µM]
O=[N+]([O-])c1ccc(Sc2ccc([N+](=O)[O-])c3nonc23)cc1 | 40 | Active | 10 | – | –
O=[N+]([O-])c1ccc(Sc2ccc(F)cc2)c2nonc12 | 40 | Active | 5 | – | –
O=[N+]([O-])c1ccc(Nc2ccc(O)cc2)c2nonc12 | – | Active | – | Not Active | –
COc1ccc(CSc2ccc(NCc3ccccc3)c3nonc23)cc1 | – | Active | – | Not Active | –
O=[N+]([O-])c1ccc(OCc2ccccc2)c2nonc12 | – | Active | – | Not Active | –
O=[N+]([O-])c1ccc(Oc2ccc(CCO)cc2)c2nonc12 | 20 | Active | 10 | – | –
O=Cc1ccc(Oc2ccc([N+](=O)[O-])c3nonc23)cc1 | > 40 | Active | 20 | – | –
O=[N+]([O-])c1ccc(Nc2ccccc2O)c2nonc12 | – | Active | – | Not Active | –
O=[N+]([O-])c1ccc(SCc2ccc(Br)cc2)c2nonc12 | > 10 | Active | ≥ 5 | – | –
COc1ccc(Sc2ccc([N+](=O)[O-])c3nonc23)cc1 | 40 | Active | – | Not Active | –
CNc1ccc(SCc2ccc(OC)cc2)c2nonc12 | – | Active | – | Not Active | –
O=[N+]([O-])c1ccc(SCc2ccc(Cl)cc2)c2nonc12 | – | Active | – | Not Active | –
O=[N+]([O-])c1ccc(Oc2cccc(Br)c2)c2nonc12 | > 40 | Active | 20 | – | –
N#Cc1ccc(Oc2ccc([N+](=O)[O-])c3nonc23)cc1 | – | Active | – | Not Active | –
O=[N+]([O-])c1ccc(Sc2ccc(Cl)cc2)c2nonc12 | 40 | Active | 10 | – | –
COc1ccc(CSc2ccc(Cl)c3nonc23)cc1 | – | Active | – | Not Active | –
COc1cccc(Oc2ccc([N+](=O)[O-])c3nonc23)c1 | – | Active | – | Not Active | –
O=[N+]([O-])c1ccc(SCc2ccccc2)c2nonc12 | – | Active | – | Not Active | 20
O=[N+]([O-])c1ccc(Sc2ccccc2)c2nonc12 | – | Active | – | Not Active | 20
O=[N+]([O-])c1ccc(Sc2ccc(Br)cc2)c2nonc12 | 40 | Active | 10 | – | –
COc1ccc(Oc2ccc([N+](=O)[O-])c3nonc23)cc1 | 60 | Active | 30 | – | –
O=[N+]([O-])c1ccc(SCc2ccc(F)cc2)c2nonc12 | 20 | Active | – | Not Active | –
O=[N+]([O-])c1cccc(CSc2ccc([N+](=O)[O-])c3nonc23)c1 | 20 | Active | 1 | – | –
Nc1cccc(Sc2ccc([N+](=O)[O-])c3nonc23)c1 | 40 | Active | 10 | – | –
O=[N+]([O-])c1ccc(Sc2ccccc2Br)c2nonc12 | 40 | Active | > 10 | – | –
O=[N+]([O-])c1ccc(Nc2ccccc2S)c2nonc12 | > 80 | Active | 20 | – | –
